pIC50: −log10 of the molar value.

One assay deals with KMO. The settings on record: read-out: IC50 (KMO inhibitor); cited from earlier work.
In a further assay the target is human KMO (Homo sapiens, UniProt O15229). The experiment in a line: Kinetics study. The settings on record: Lineweaver-Burk plots, 0–40 μM compound, 0–20 μM L-Kyn. Format: biochemical. The method in brief:
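Human KMO was exposed to graded test compound concentrations across a range of L-Kyn concentrations. Reaction velocities were plotted as double reciprocals (Lineweaver-Burk). Inhibition type was assigned from how the x- and y-intercepts, reflecting Km and Vmax, shifted with inhibitor. Each condition was run in triplicate, and the experiments were repeated three times.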

Sequence of human KMO (O15229 whole entry): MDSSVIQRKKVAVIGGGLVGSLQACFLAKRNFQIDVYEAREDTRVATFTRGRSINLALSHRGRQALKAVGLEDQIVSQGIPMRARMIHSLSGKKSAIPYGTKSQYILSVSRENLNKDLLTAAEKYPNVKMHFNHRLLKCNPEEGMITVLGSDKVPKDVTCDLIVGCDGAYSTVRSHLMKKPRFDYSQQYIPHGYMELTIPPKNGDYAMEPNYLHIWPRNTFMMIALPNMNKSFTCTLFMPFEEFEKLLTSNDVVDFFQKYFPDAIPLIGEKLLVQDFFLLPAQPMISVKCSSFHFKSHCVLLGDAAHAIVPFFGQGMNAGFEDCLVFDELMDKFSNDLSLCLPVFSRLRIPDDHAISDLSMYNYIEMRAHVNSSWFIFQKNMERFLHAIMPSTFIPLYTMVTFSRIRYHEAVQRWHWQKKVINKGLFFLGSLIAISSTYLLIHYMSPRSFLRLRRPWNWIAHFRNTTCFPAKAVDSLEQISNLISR

By pIC50 is commonly meant −log10 of the IC50, conventionally taken in molar units. In the case of `Cc1ccc([C@@H](C)Oc2cc3onc(CCC(=O)O)c3cc2Cl)nn1` [GSK 366], the pIC50 in the assay with KMO is 8.64.

Consider `O=C(O)[C@H]1C[C@@H]1C(=O)c1ccc(Cl)c(Cl)c1` [UPF-648], for which the pIC50 in the assay with KMO was 7.70.

`COc1cc(O)c2c(=O)cc(-c3ccc(O)cc3)oc2c1` [Genkwanin]: the Inhibition type result at human KMO is “non-competitive inhibition”; at human KMO (listed as genkwanin) it was “non-competitive inhibitors”.

For the compound `O=c1cc(-c2ccc(O)cc2)oc2cc(O)cc(O)c12` [Apigenin], the Inhibition type entry was “non-competitive inhibition” at human KMO and “non-competitive inhibitors” at human KMO (listed as apigenin).

Values taken from publication PMC11079110 (Heliyon, 2024).
